Data taken from ChEMBL document CHEMBL3627646, “Synthesis and biological activity of amino acid derivatives of avarone and its model compound” (Bioorg Med Chem, 2015).
pIC50: −log10 of the molar value. Converted amounts (≈) assume the structure as drawn. The source made the active and inactive calls. The rule behind the calls is not given here.

Legend:
[1] = tested on: Micrococcus flavus; test: Antibacterial activity against Micrococcus flavus ATCC 10240 after 24 hrs by microbroth double dilution method; type: functional; details: ATCC 10240, 24 h
Summary of the method: (§1)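 Microbroth double dilution in Mueller Hinton broth; compound stock 10 mg/mL in DMSO serially halved across rows. Wells inoculated with 10 μL culture at 10^6 cells/mL, incubated 37 °C for 24 h. Amikacin row as positive control, DMSO row as negative control. MIC taken as lowest concentration inhibiting bacterial growth.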

[2] = tested on: Artemia salina; test: Cytotoxicity in Brine shrimp assessed as nauplii mortality after 24 hrs; type: organism-based; details: in vivo
Summary of the method: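 Artemia salina eggs hatched in aerated tap water with dried yeast at 18–20 °C under illumination for 48 h, and freshly hatched nauplii were used. Compounds in DMSO (0.01–1 mg) were added to 950 µL artificial seawater containing 10–20 nauplii, with 5% final DMSO. After 24 h under illumination at room temperature, dead and surviving nauplii were counted and statistically analysed.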

[3] = tested on: Saccharomyces cerevisiae; test: Antifungal activity against Saccharomyces cerevisiae ATCC 9763 after 24 hrs by microbroth double dilution method; type: functional; details: ATCC 9763, 24 h
[4] = tested on: Proteus hauseri; test: Antibacterial activity against Proteus hauseri ATCC 13315 after 24 hrs by microbroth double dilution method; type: functional; details: ATCC 13315, 24 h; summary of the method: as §1
[5] = tested on: K562; test: Cytotoxicity against human K562 cells assessed as cell survival after 72 hrs by MTT assay; type: functional, cell-based; details: K562, 72 h
Summary of the method: (§2)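 Cells seeded (HeLa 2000, MDA-MB-453 3000, others 5000 per well), treated 24 h later (K562 after 2 h). Five double-diluted final concentrations, 200–12.5 μM, from 10 mM DMSO stocks, in RPMI-1640 with 10% FBS, pH 7.2, 72 h. MTT 4 h at 37 °C, SDS added, A570 read next day. Survival relative to medium control; IC50 from survival curves; triplicate; cisplatin positive control.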

[6] = tested on: MDA-MB-453; test: Cytotoxicity against human MDA-MB-453 cells assessed as cell survival after 72 hrs by MTT assay; type: functional, cell-based; details: MDA-MB-453, 72 h; summary of the method: as §2
[7] = tested on: Staphylococcus aureus; test: Antibacterial activity against Staphylococcus aureus ATCC 6538 after 24 hrs by microbroth double dilution method; type: functional; details: ATCC 6538, 24 h; summary of the method: as §1
[8] = tested on: Candida albicans; test: Antifungal activity against Candida albicans ATCC 10231 after 24 hrs by microbroth double dilution method; type: functional; details: ATCC 10231, 24 h
[9] = tested on: Pseudomonas aeruginosa; test: Antibacterial activity against Pseudomonas aeruginosa ATCC 9027 after 24 hrs by microbroth double dilution method; type: functional; details: ATCC 9027, 24 h; summary of the method: as §1
[10] = tested on: Clostridium sporogenes; test: Antibacterial activity against Clostridium sporogenes ATCC 19404 after 24 hrs by microbroth double dilution method; type: functional; details: ATCC 19404, 24 h; summary of the method: as §1
[11] = tested on: Kocuria rhizophila; test: Antibacterial activity against Kocuria rhizophila ATCC 9341 after 24 hrs by microbroth double dilution method; type: functional; details: ATCC 9341, 24 h; summary of the method: as §1
[12] = tested on: Aspergillus brasiliensis; test: Antifungal activity against Aspergillus brasiliensis ATCC 16404 after 24 hrs by microbroth double dilution method; type: functional; details: ATCC 16404, 24 h
[13] = tested on: Micrococcus luteus; test: Antibacterial activity against Micrococcus luteus ATCC 4698 after 24 hrs by microbroth double dilution method; type: functional; details: ATCC 4698, 24 h; summary of the method: as §1
[14] = tested on: Escherichia coli; test: Antibacterial activity against Escherichia coli ATCC 25922 after 24 hrs by microbroth double dilution method; type: functional; details: ATCC 25922, 24 h; summary of the method: as §1
[15] = tested on: MRC5; test: Cytotoxicity against human MRC5 cells assessed as cell survival after 72 hrs by MTT assay; type: cell-based; details: MRC5, 72 h; summary of the method: as §2
[16] = tested on: Salmonella enterica; test: Antibacterial activity against Salmonella enterica ATCC 13076 after 24 hrs by microbroth double dilution method; type: functional; details: ATCC 13076, 24 h; summary of the method: as §1
[17] = Cytotoxicity against human Fem-X cells assessed as cell survival after 72 hrs by MTT assay; type: functional, cell-based; summary of the method: as §2
[18] = tested on: HeLa; test: Cytotoxicity against human HeLa cells assessed as cell survival after 72 hrs by MTT assay; type: functional, cell-based; summary of the method: as §2
[19] = tested on: Bacillus subtilis; test: Antibacterial activity against Bacillus subtilis ATCC 6633 after 24 hrs by microbroth double dilution method; type: functional; details: ATCC 6633, 24 h; summary of the method: as §1
[20] = tested on: A549; test: Cytotoxicity against human A549 cells assessed as cell survival after 72 hrs by MTT assay; type: functional, cell-based; details: A549, 72 h; summary of the method: as §2
[21] = tested on: HeLa; test: Cell cycle arrest in human HeLa cells assessed as reduction in G1 phase at 2 time IC50 after 24 hrs using propidium iodide staining by cytofluorometric analysis; type: functional, cell-based
Summary of the method: (§3)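 Trypsinized, fixed in ice-cold 70% ethanol then held at −20 °C at least one week. Treated with RNase 100 µg/mL at 37 °C 30 min, stained with PI 40 µg/mL at least 30 min. Flow cytometry on ≥10,000 cells.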

[22] = tested on: HeLa; test: Cell cycle arrest in human HeLa cells assessed as accumulation at G2/M phase at IC50 after 24 hrs using propidium iodide staining by cytofluorometric analysis; type: functional, cell-based; summary of the method: as §3
[23] = tested on: HeLa; test: Cell cycle arrest in human HeLa cells assessed as accumulation at G2/M phase at 2 time IC50 after 24 hrs using propidium iodide staining by cytofluorometric analysis; type: functional, cell-based; summary of the method: as §3
[24] = tested on: HeLa; test: Cell cycle arrest in human HeLa cells assessed as accumulation at sub-G1 phase at IC50 after 24 hrs using propidium iodide staining by cytofluorometric analysis; type: functional, cell-based; summary of the method: as §3
[25] = tested on: HeLa; test: Cell cycle arrest in human HeLa cells assessed as reduction in G1 phase at IC50 after 24 hrs using propidium iodide staining by cytofluorometric analysis; type: functional, cell-based; summary of the method: as §3
[26] = tested on: HeLa; test: Cell cycle arrest in human HeLa cells assessed as accumulation at sub-G1 phase at 2 time IC50 after 24 hrs using propidium iodide staining by cytofluorometric analysis; type: functional, cell-based; summary of the method: as §3
[27] = tested on: HeLa; test: Cell cycle arrest in human HeLa cells assessed as accumulation at sub-G1 phase after 24 hrs using propidium iodide staining by cytofluorometric analysis; type: functional, cell-based; summary of the method: as §3
[28] = tested on: HeLa; test: Cell cycle arrest in human HeLa cells assessed as accumulation at G2/M phase after 24 hrs using propidium iodide staining by cytofluorometric analysis; type: functional, cell-based; summary of the method: as §3
[29] = tested on: HeLa; test: Induction of apoptosis in human HeLa cells assessed as accumulation at sub-G1 phase after 24 hrs using propidium iodide staining by flow cytometric analysis; type: functional, cell-based
[30] = tested on: HeLa; test: Induction of apoptosis in human HeLa cells assessed as accumulation at sub-G1 phase after 24 hrs in presence of caspase-8 inhibitor Z-IETD-FMK using propidium iodide staining by flow cytometric analysis; type: functional, cell-based
[31] = tested on: HeLa; test: Induction of apoptosis in human HeLa cells assessed as accumulation at sub-G1 phase after 24 hrs in presence of caspase-3 inhibitor Z-DEVD-FMK using propidium iodide staining by flow cytometric analysis; type: functional, cell-based
[32] = tested on: HeLa; test: Induction of apoptosis in human HeLa cells assessed as accumulation at sub-G1 phase after 24 hrs in presence of caspase-9 inhibitor Z-LEHD-FMK using propidium iodide staining by flow cytometric analysis; type: functional, cell-based

Compound | MIC [1] [µM] | LC50 [2] [ppm] | MIC [3] [µM] | MIC [4] [µM] | pIC50 [5] | pIC50 [6] | MIC [7] [µM] | MIC [8] [µM] | MIC [9] [µM] | MIC [10] [µM] | MIC [11] [µM] | MIC [12] [µM] | MIC [13] [µM] | MIC [14] [µM] | pIC50 [15] | MIC [16] [µM] | pIC50 [17] | pIC50 [18] | MIC [19] [µM] | pIC50 [20] | other results
CC(C)(C)C1=CC(=O)C=CC1=O | 475 (≈ 78 µg/mL) | 27.4 | 238 (≈ 39 µg/mL) | 475 (≈ 78 µg/mL) | 4.81 | 4.25 | 238 (≈ 39 µg/mL) | 122 (≈ 20 µg/mL) | 475 (≈ 78 µg/mL) | 475 (≈ 78 µg/mL) | 475 (≈ 78 µg/mL) | 122 (≈ 20 µg/mL) | 238 (≈ 39 µg/mL) | 238 (≈ 39 µg/mL) | < 3.70 | 475 (≈ 78 µg/mL) | 4.38 | 4.36 | 238 (≈ 39 µg/mL) | 4.33 | –
CC(C)C[C@H](NC1=CC(=O)C=C(C(C)(C)C)C1=O)C(=O)O | 2130 (≈ 625 µg/mL) | 104.8 | 133 (≈ 39 µg/mL) | 2130 (≈ 625 µg/mL) | 4.12 | 4.07 | 266 (≈ 78 µg/mL) | 536 (≈ 157 µg/mL) | 4260 (≈ 1250 µg/mL) | 2130 (≈ 625 µg/mL) | 2130 (≈ 625 µg/mL) | 1070 (≈ 313 µg/mL) | 266 (≈ 78 µg/mL) | 266 (≈ 78 µg/mL) | < 3.70 | 2130 (≈ 625 µg/mL) | 4.40 | 4.24 | 2130 (≈ 625 µg/mL) | 4.01 | –
CC1=CCC[C@H]2[C@](C)(CC3=CC(=O)C=C(N[C@@H](C(=O)O)C(C)C)C3=O)[C@@H](C)CC[C@]12C | 91.3 (≈ 39.1 µg/mL) | 50.5 | 368 (≈ 157 µg/mL) | 183 (≈ 78.1 µg/mL) | 5.11 | 5.10 | 22.9 (≈ 9.81 µg/mL) | < 2.88 | 91.3 (≈ 39.1 µg/mL) | 91.3 (≈ 39.1 µg/mL) | 1460 (≈ 626 µg/mL) | 164 (≈ 70.2 µg/mL) | 22.9 (≈ 9.81 µg/mL) | 22.9 (≈ 9.81 µg/mL) | 4.07 | 183 (≈ 78.1 µg/mL) | 4.94 | 4.96 | 91.3 (≈ 39.1 µg/mL) | 4.62 | Activity [21]: Active; Activity [22]: Active; Activity [23]: Active; Activity [24]: Active; Activity [25]: Active; Activity [26]: Active; Activity [27]: Dose-dependent effect; Activity [28]: Dose-dependent effect
CC1=CCC[C@H]2[C@](C)(CC3=CC(=O)C=C(N[C@@H](CC(C)C)C(=O)O)C3=O)[C@@H](C)CC[C@]12C | 88.3 (≈ 39 µg/mL) | 117 | 176 (≈ 77.9 µg/mL) | 44.2 (≈ 19.5 µg/mL) | 4.95 | 4.96 | 5.55 (≈ 2.45 µg/mL) | < 5.54 | 88.3 (≈ 39 µg/mL) | 44.2 (≈ 19.5 µg/mL) | 709 (≈ 313 µg/mL) | 1410 (≈ 624 µg/mL) | 11.1 (≈ 4.9 µg/mL) | 5.55 (≈ 2.45 µg/mL) | 4.13 | 88.3 (≈ 39 µg/mL) | 4.96 | 5.11 | 88.3 (≈ 39 µg/mL) | 4.71 | Activity [21]: Active; Activity [24]: Active; Activity [29]: Active; Activity [30]: inactive; Activity [25]: Active; Activity [31]: inactive; Activity [26]: Active; Activity [32]: inactive
C[C@H](NC1=CC(=O)C=C(C(C)(C)C)C1=O)C(=O)O | 2490 (≈ 626 µg/mL) | 393.8 | 626 (≈ 157 µg/mL) | 4980 (≈ 1250 µg/mL) | 4.11 | 3.95 | 1250 (≈ 313 µg/mL) | 626 (≈ 157 µg/mL) | 2490 (≈ 626 µg/mL) | 2490 (≈ 626 µg/mL) | 4980 (≈ 1250 µg/mL) | 1240 (≈ 312 µg/mL) | 1250 (≈ 313 µg/mL) | 1250 (≈ 313 µg/mL) | < 3.70 | 2490 (≈ 626 µg/mL) | 4.70 | 4.05 | 2490 (≈ 626 µg/mL) | < 3.70 | –
